The source made the active and inactive calls. No cut-off for these calls is given here.
Columns and labels:
[1] = 1-Octanol-water partition coefficient, log P of the compound at pH 6 after 1 week by HPLC-ESIMS/MS analysis; type: physicochemical
Procedure, shortened: (§1)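 Shake-flask partition: analytes started at 0.1 mM in 0.1 M Na phosphate buffer (pH range 4.5 to 9). Buffer solution mixed 1:1 with buffer-presaturated 1-octanol and equilibrated 1 week under continuous stirring at 25 °C. After centrifugation the phases were separated, and the aqueous phase was diluted in mobile phase and quantified by HPLC-ESIMS/MS. LogD calculated from the aqueous-phase concentration.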

[2] = Solubility of the compound in sodium phosphate buffer at pH 4.5 at 25 degC after 1 week by HPLC-ESIMS/MS analysis; type: physicochemical
Procedure, shortened: (§2)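 Solubility samples in sodium phosphate buffer at each pH were stirred continuously for 1 week at 25 °C. Solutions were passed through 0.45 μm regenerated-cellulose filters, diluted in mobile phase and quantified by HPLC-ESIMS/MS.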

[3] = 1-Octanol-water partition coefficient, log P of the compound at pH 4.5 after 1 week by HPLC-ESIMS/MS analysis; type: physicochemical; procedure, shortened: as §1
[4] = 1-Octanol-water distribution coefficient, log D of the compound at pH 8.6 after 1 week by HPLC-ESIMS/MS analysis; type: physicochemical; procedure, shortened: as §1
[5] = Solubility of the compound in sodium phosphate buffer at pH 7 at 25 degC after 1 week by HPLC-ESIMS/MS analysis; type: physicochemical; procedure, shortened: as §2
[6] = 1-Octanol-water partition coefficient, log P of the compound at pH 7 after 1 week by HPLC-ESIMS/MS analysis; type: physicochemical; procedure, shortened: as §1
[7] = 1-Octanol-water distribution coefficient, log D of the compound at pH 4.5 after 1 week by HPLC-ESIMS/MS analysis; type: physicochemical; procedure, shortened: as §1
[8] = 1-Octanol-water distribution coefficient, log D of the compound at pH 7 after 1 week by HPLC-ESIMS/MS analysis; type: physicochemical; procedure, shortened: as §1
[9] = Solubility of the compound in sodium phosphate buffer at pH 8.6 at 25 degC after 1 week by HPLC-ESIMS/MS analysis; type: physicochemical; procedure, shortened: as §2
[10] = Dissociation constant, pKa of the compound; type: physicochemical
Procedure, shortened: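 pKa values predicted in silico for the ionizable groups of the parent and its metabolites, then compared with experimentally obtained values from earlier reports.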

[11] = target: Albumin (Bos taurus, UniProt P02769); assay: Binding affinity to bovine serum albumin by fluorescence quenching assay; type: ADME; details: cattle, isolated protein
Chain of Albumin (P02769 whole entry): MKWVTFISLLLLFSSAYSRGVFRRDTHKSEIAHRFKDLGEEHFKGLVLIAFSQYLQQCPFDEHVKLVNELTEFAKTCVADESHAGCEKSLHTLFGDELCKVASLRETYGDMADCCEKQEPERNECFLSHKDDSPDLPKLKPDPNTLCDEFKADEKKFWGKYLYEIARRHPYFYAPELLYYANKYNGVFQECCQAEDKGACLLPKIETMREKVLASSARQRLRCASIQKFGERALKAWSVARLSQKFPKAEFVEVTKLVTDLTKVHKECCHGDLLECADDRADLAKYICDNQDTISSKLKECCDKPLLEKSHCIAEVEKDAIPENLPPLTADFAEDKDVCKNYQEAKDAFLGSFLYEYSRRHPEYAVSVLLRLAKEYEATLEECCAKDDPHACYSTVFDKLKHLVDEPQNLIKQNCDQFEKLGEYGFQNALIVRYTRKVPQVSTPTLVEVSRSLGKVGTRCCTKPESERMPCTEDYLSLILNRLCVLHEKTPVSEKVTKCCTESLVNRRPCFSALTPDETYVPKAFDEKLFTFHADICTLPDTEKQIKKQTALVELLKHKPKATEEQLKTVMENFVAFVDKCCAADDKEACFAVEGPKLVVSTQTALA
Procedure, shortened: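 BSA at 1.0 × 10−5 mol L−1 in Tris-HCl buffer (0.05 M Tris, 0.15 M NaCl, pH 7.4), titrated with quencher from 0 to 2.4 × 10−5 mol L−1 in 0.2 × 10−5 steps at room temperature. Tryptophan emission recorded at 300–500 nm (excitation 295 nm; maximum at 340 nm). Binding constant KB obtained from a modified Stern–Volmer plot, assuming static quenching.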

[12] = 1-Octanol-water partition coefficient, log P of the compound at pH 8.6 after 1 week by HPLC-ESIMS/MS analysis; type: physicochemical; procedure, shortened: as §1
[13] = Solubility of the compound in sodium phosphate buffer at pH 6 at 25 degC after 1 week by HPLC-ESIMS/MS analysis; type: physicochemical; procedure, shortened: as §2
[14] = 1-Octanol-water distribution coefficient, log D of the compound at pH 6 after 1 week by HPLC-ESIMS/MS analysis; type: physicochemical; procedure, shortened: as §1
[15] = tested on: Homo sapiens; assay: Effect on HDL cholesterol level in hypercholesterolemic patient at 15 mg/kg/day administered for 3 months measured every month during compound treatment; type: functional, organism-based
[16] = Cmax at steady state in hypercholesterolemic patient at 15 mg/kg administered for 3 months by HPLC-ESIMS/MS analysis; type: ADME, organism-based; set-up: dose 15 mg/kg; details: human, in vivo
[17] = tested on: Homo sapiens; assay: Hypolipidemic activity in hypercholesterolemic patient assessed as reduction of total cholesterol level at 15 mg/kg/day administered for 3 months measured every month during compound treatment; type: functional, organism-based
[18] = tested on: Plasma; assay: Cmax in human plasma assessed as jatrorrhizine at 500 mg, po by HPLC-ESIMS/MS analysis; type: ADME, organism-based; set-up: dose 500 mg, route oral; details: in vivo
[19] = tested on: Homo sapiens; assay: Cmax at steady state in hypercholesterolemic patient assessed as demethyleneberberin at 15 mg/kg/day administered for 3 months by HPLC-ESIMS/MS analysis; type: ADME, organism-based; set-up: dose 15 mg/kg/day; details: in vivo
[20] = tested on: Homo sapiens; assay: Effect on total triglyceride level in hypercholesterolemic patient at 15 mg/kg/day administered for 3 months measured every month during compound treatment; type: functional, organism-based
[21] = Dissociation constant, basic pKa of the compound; type: physicochemical
[22] = tested on: Homo sapiens; assay: Cmax at steady state in hypercholesterolemic patient assessed as berberrubine at 15 mg/kg/day administered for 3 months by HPLC-ESIMS/MS analysis; type: ADME, organism-based; set-up: dose 15 mg/kg/day; details: in vivo
[23] = Dissociation constant, acidic pKa of the compound; type: physicochemical
[24] = tested on: Homo sapiens; assay: Tmax in human assessed as jatrorrhizine at 500 mg, po by HPLC-ESIMS/MS analysis; type: ADME, organism-based; details: in vivo
[25] = Tmax in human at 500 mg, po by HPLC-ESIMS/MS analysis; type: ADME, organism-based; details: in vivo
[26] = tested on: Homo sapiens; assay: Cmax at steady state in hypercholesterolemic patient assessed as jatrorrhizine at 15 mg/kg/day administered for 3 months by HPLC-ESIMS/MS analysis; type: ADME, organism-based; set-up: dose 15 mg/kg/day; details: in vivo
[27] = tested on: Plasma; assay: Plasma concentration in human assessed as berberrubine at 500 mg, po after 24 hrs by HPLC-ESIMS/MS analysis; type: ADME, organism-based; details: in vivo
[28] = tested on: Homo sapiens; assay: Hypolipidemic activity in hypercholesterolemic patient assessed as reduction of LDL cholesterol level at 15 mg/kg/day administered for 3 months measured every month during compound treatment; type: functional, organism-based
[29] = tested on: Homo sapiens; assay: Tmax in human assessed as demethyleneberberin at 500 mg, po by HPLC-ESIMS/MS analysis; type: ADME, organism-based; details: in vivo
[30] = tested on: Plasma; assay: Cmax in human plasma assessed as berberrubine at 500 mg, po after 4 hrs by HPLC-ESIMS/MS analysis; type: ADME, organism-based; set-up: dose 500 mg, route oral; details: in vivo
[31] = tested on: Plasma; assay: Cmax in human plasma assessed as demethyleneberberin at 500 mg, po by HPLC-ESIMS/MS analysis; type: ADME, organism-based; set-up: dose 500 mg, route oral; details: in vivo
[32] = Cmax in human plasma at 500 mg, po by HPLC-ESIMS/MS analysis; type: ADME, organism-based; set-up: dose 500 mg, route oral

Row | Compound | logD at 168 h [1] | solubility at 168 h [2] [mM] | logD at 168 h [3] | logD at 168 h [4] | solubility at 168 h [5] [mM] | logD at 168 h [6] | logD at 168 h [7] | logD at 168 h [8] | solubility at 168 h [9] [mM] | pKa [10] | Kb [11] [×10³ L/mol] | logD at 168 h [12] | solubility at 168 h [13] [mM] | logD at 168 h [14] | other results
1 | COc1ccc2cc3[n+](cc2c1O)CCc1cc2c(cc1-3)OCO2.[Cl-] [BERBERRUBINE CHLORIDE] | 0.9 | 4.2 | -0.02 | 4.6 | 1 | 1.1 | 0.01 | 2.5 | 0.5 | 5 | 1.51 | 1.6 | 2 | 1.4 | –
2 | COc1ccc2cc3n(cc-2c1=O)CCc1cc2c(cc1-3)OCO2 | 1.3 | – | 0.6 | 4.6 | – | 1.5 | 0.7 | 2.9 | – | – | – | 1.6 | – | 1.8 | –
3 | COc1ccc2cc3[n+](cc2c1OC)CCc1cc(O)c(O)cc1-3.[Cl-] | -1.1 | 0.2 | -1.1 | -0.3 | 3.7 | -1.1 | -1.1 | -1.1 | 6.5 | 9.4 | 1.98 | -0.5 | 0.2 | -1.1 | –
4 | COc1cc2c(cc1O)CC[n+]1cc3c(OC)c(OC)ccc3cc1-2.[Cl-] [JATRORRHIZINE CHLORIDE] | -1.5 | 1.5 | -1.5 | 0.6 | 12.4 | -1.2 | -1.5 | -1.2 | 12.2 | 9.6 | 1.73 | 0.1 | 1.3 | -1.5 | –
5 | COc1ccc2cc3[n+](cc2c1OC)CCc1cc2c(cc1-3)OCO2.[Cl-] [BERBERINE CHLORIDE] | -1.2 | 8.2 | -1.2 | -1.2 | 9 | -1.2 | -1.2 | -1.2 | 9.6 | – | 3.37 | -1.2 | 7.6 | -1.2 | Activity [15]: inactive; Cmax at 3 months [16]: 4 nM; Activity [17]: Active; Cmax [18]: 0.13 nM; Cmax [19]: 1.7 nM; Activity [20]: inactive; pKa [21]: 15.7; Cmax [22]: 6.7 nM; pKa [23]: 2.47; Tmax [24]: 2 h; Tmax [25]: 1 h; Cmax [26]: 5.6 nM; concentration [27]: 0.15 nM; Activity [28]: Active; Tmax [29]: 1 h; Cmax [30]: 1.4 nM; Cmax [31]: 0.14 nM; Cmax [32]: 0.07 nM
